Measured values taken from ChEMBL document CHEMBL4513216, “Probing the Open Global Health Chemical Diversity Library for Multistage-Active Starting Points for Next-Generation Antimalarials” (ACS Infect Dis, 2020).

Test: Toxicity liver stage against HepG2, at 10uM
Format: cell-based
Parameters: test concentration 10 uM, cell line HepG2-A16-CD81EGFP
Conditions: human, HepG2-A16-CD81EGFP cells; read-out: INHIBITION
How it was run: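 Uninfected HepG2-A16-CD81EGFP cells, 3 × 10^3 per well, 1536-well, plated on prespotted compound at 10 μM final, parasite-free screening media added to match infected plates; puromycin 10 μM positive, DMSO 0.5% negative; run in parallel with 48 h PbLuc assay at 37 °C, 5% CO2; viability by CellTiter-Glo luminescence, normalized to controls.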

SMILES | cytotoxicity at 10 µM
COc1ccc(CN2CCC[C@H]2c2nc(-c3cncnc3N)no2)cc1 | -57%
CCOC(=O)[C@H]1[C@@H](O)C(=O)N(C)C12CCN(S(=O)(=O)CC)CC2 | -6.06%
CC(C)Cc1nc(OCC#N)c(C#N)c2c1CCC2 | -1.63%
CC(C)C[C@H](NC(=O)NC1CCS(=O)(=O)C1)C(=O)NCc1cccnc1 (stereo not given in full) | 0.948%
COc1ccc(NC(=O)Nc2cnc(N3CCN(C)CC3)nc2)cc1Cl | -19.8%
COc1ccc(C(=O)COc2coc(CN3CCCCC3)cc2=O)cc1 | 5.12%
O=C(O)CNC(=O)Cc1csc(-c2cccc(Cl)c2)n1 | 4.32%
CCOC(=O)N1CCN(c2nc(NC)c3ccccc3n2)CC1 | -9.75%
Nc1nnc(CCCn2nnc(-c3ccccc3F)n2)s1 | -1.67%
CCCNC(=O)c1cc(C(C)C)nc(N2CCCCC2)n1 | 15.8%
CNC(=O)CCc1cccc(C2CCCN(c3cc(C)ncn3)C2)n1 (stereo not given) | 1.58%
CN1CCN([C@@H]2CN(C(=O)c3cc4cccc(F)c4[nH]3)C[C@H]2O)CC1 | -6.81%
Cc1cc2c(=O)n3c(nc2s1)CCN(C(=O)c1nn(C)cc1Cl)CC3 | 16.6%
CNC(=O)CN1CCC2(CC1)C[C@@H](O)[C@H](c1ccccc1)NC2=O | -32.2%
CCCc1ncc(CNC2(c3ccc(Cl)cc3)CC2)cn1 | -31.6%
Cc1nc(Nc2ncccn2)cc(C2CCN(CC(C)C)C2)n1 (stereo not given) | -16.1%
Cc1cccnc1C(=O)N1CCC(Cc2cnc3[nH]ccc3c2)CC1 | 1.85%
Cc1nc(CC(=O)N2CCCCC2c2ccn3ccnc3n2)cs1 (stereo not given) | -13.4%
CC1(C(=O)NCc2ccsc2)CCOCC1 | 5.73%
O=C(NCc1nnc2n1C(C(=O)NC1CC1)CC2)c1ccc(Cl)cc1Cl (stereo not given) | 5.06%
CCC(=O)Nc1ccc(N2CCC(OC)CC2)c(C(F)(F)F)c1 | 5.72%
Cc1ccc(C(=O)NCCS(=O)(=O)Cc2ccccc2)c(=O)[nH]1 | -5.96%

SMILES | cytotoxicity at 10 µM
CC1CC(NS(=O)(=O)c2ccc(C(F)(F)F)nc2)C1 (stereo not given) | 23.1%
Cc1ccc(C)c(CS(=O)(=O)Cc2ccn(C)c(=O)c2)c1 | 13.8%
O=S(=O)(NCCCn1cncn1)c1ccc2c(c1)CCO2 | -10.2%
O=C(NCc1ccc(-n2cncn2)nc1)c1cc(Cl)ccn1 | 2.8%
Cc1ccc(F)c2c1CCCN2CC(=O)NC1CCS(=O)(=O)C1 (stereo not given) | -11.9%
Cn1ccnc1CN1CCN(Cc2cc(-c3ccccc3)no2)CC1 | -15.5%
Cc1cccc(C(=O)N2CCSCC2)c1NC(=O)c1cccnc1 | -2.83%
Cc1cnc(CNC(=O)NC2CCCN(c3ccccc3F)C2)s1 (stereo not given) | 16.4%
Cc1ccc(C(=O)NCCS(=O)(=O)N2CCSCC2)o1 | 6.13%
COc1ccc(CN(C(=O)C(C)SC)c2cnn(C)c2)c(OC)c1 (stereo not given) | -3.88%
Cc1nnc2n1CCN(CC(=O)NC(C)c1ccc3ccccc3c1)C2 (stereo not given) | -7.91%
CC(C)Cc1noc(CNc2cccc(-c3nnnn3C)c2)n1 | 4.6%
COc1cc(CN2CCC(NC(=O)c3cccn3C)C2)cc(OC)c1 (stereo not given) | -12.6%
N#Cc1c(F)cccc1Nc1cnn(CC(O)CN2CCOCC2)c1 (stereo not given) | -1.47%
O=C(NCC1CCN(CCc2ccccc2)C1)c1c(F)cccc1F (stereo not given) | 16.6%
COc1cc(NC(=O)NCCO)ccc1N1CCOC1=O | -0.803%
Cc1ccc(NC(=O)c2nc(N3CCCCC3)ncc2Cl)cc1I | -0.906%
CCN1CCN(c2ccc(F)cc2C(C)NCc2ccccn2)CC1 (stereo not given) | 7.96%
Cc1nsc(N2CCCN(C(=O)NCc3cc(C)on3)CC2)n1 | -1.63%
Cc1csc(CNC(=O)NC(C)c2ccc3c(c2)OCCO3)n1 (stereo not given) | -5.72%
CC(CC#N)N(C)Cc1ccc(F)cc1C#N (stereo not given) | -6.69%
Cc1noc(NS(=O)(=O)c2ccc(Cl)s2)c1C | 5.3%

SMILES | cytotoxicity at 10 µM
O=C1CCc2cc(S(=O)(=O)NC(=O)c3ccc4c(c3)CCO4)ccc2N1 | -17.7%
CN(C)S(=O)(=O)c1ccc(CNC(=O)C2CC2)cc1 | 7.04%
CC(C)CCS(=O)(=O)N1CCCC(c2nncn2C(C)C)C1 (stereo not given) | 5.04%
N#Cc1ccc(NC(=O)N2CCCCC2CN2CCCC2=O)cc1 (stereo not given) | 4.65%
O=C(CCc1cscn1)N1CCC(C(=O)O)(c2ccccc2)CC1 | -5.36%
Cn1c(=O)ccn(CC(=O)N2CCCC(n3cccn3)C2)c1=O (stereo not given) | -8.92%
Fc1ccc(C2CN(CCc3ccncc3)CCO2)cc1 (stereo not given) | 11%
CC1CN(CCc2ccncc2)CCO1 (stereo not given) | -1.99%
CN(Cc1ccccc1F)C(=O)c1ccoc1 | 11.3%
Cc1ccc(CNCc2nnc3n2CC(C(F)(F)F)CC3)cc1 (stereo not given) | 6.84%
CCOCC(=O)NC1(c2cccc(Br)c2)CC1 | -11.3%
COCC1c2nnn(C)c2CCN1C(=O)c1ccc(OC)c(F)c1 (stereo not given) | -105%
Cn1cccc1C(=O)N1C[C@H](OCC2CCOCC2)[C@H]2COC[C@H]21 | -109%
CC1=N[C@@]2(CC[C@@H]3CN(S(C)(=O)=O)C[C@@H]32)C(=O)N1CC(C)C | -71.3%
O=C1CC(c2ccccc2)C2(CCN(C(=O)c3cnccn3)CC2)N1 (stereo not given) | -75.1%
c1ccc(-c2nnn3c2COC(CNCC2CCOCC2)C3)cc1 (stereo not given) | 11%
CN(C)C(C(=O)N1CCN(CCn2cccc2)CC1)c1cccc(F)c1 (stereo not given) | -22.8%
O=C(NCCCOc1cccnc1)c1cn(CCc2ccccc2)nn1 | -0.977%
OCCN1CCN(Cc2cnc3c(-c4ccccc4)cnn3c2)CC1 | -2.72%
CCc1ccc(CN(C)C(=O)C(c2ccccc2F)N(C)C)nc1 (stereo not given) | 4.03%
COCCN1CCCC2(CCN(c3cccc(C(F)(F)F)n3)C2)C1=O (stereo not given) | 3.84%
COc1cccc2c1OCC(C(=O)N1Cc3ccccc3C1)C2 (stereo not given) | 3.16%

SMILES | cytotoxicity at 10 µM
Cn1ccnc1CN1CCC(Cn2cc(-c3ccccc3)nn2)CC1 | 0.959%
COCc1cc(CNC(=O)c2c(C)c(C)cc(C)c2C)n[nH]1 | -6.65%
O=S(=O)(NCc1ccccc1)Nc1ccc(-n2ccnc2)cc1 | 7.03%
O=C1CC(NCc2ccncc2)CN1CCc1cccc(Cl)c1 (stereo not given) | -127%
NCC1CCCCN1Cc1cc(O)c2cccc(F)c2n1 (stereo not given) | -18.2%
Cc1cc(C)c2nc(C)cc(C(=O)NC(C)c3nnn[nH]3)c2c1 (stereo not given) | 7.24%
CCc1nc(CN(C)C(=O)c2cc(CN(CC)CC)c(CC)o2)no1 | 0.9%
CC(=O)N[C@@H]1CN(C(=O)c2ccc[nH]2)C[C@H]1c1ccc(C)o1 | 5.16%
CCOC(=O)c1coc(N2CCN(Cc3ccc(C)cc3)C(=O)C2)n1 | -0.0261%
CN(Cc1ccc(-n2cccn2)cc1)c1nc(N)nc2c1CCNCC2 | 6.99%
Cc1ccoc1C(=O)N1CCNCC1C(=O)NCc1ccncc1 (stereo not given) | 6.03%
CC(=O)Nc1ccc(Oc2ccc(CN3CCCC3)cc2F)cc1 | 0.9%
Cc1cccnc1CN1CCN(C(=O)c2ccn(C(C)(C)C)c2)CC1 | 11%
O=C1NC[C@@]2(C(=O)O)CN(Cc3cccc(C(F)(F)F)c3)C[C@@H]12 | -8.58%
Cn1c(Cn2cccn2)nnc1C1CCCN(c2ccncc2)C1 (stereo not given) | -14.2%
COCCN1CCCC(O)(CN2CCN(c3ncccc3C)CC2)C1=O (stereo not given) | -10.3%
CC(C)c1nccn1CCCNC(=O)c1ccc(N(C)C)nc1 | 15.7%
Cc1scc(C(=O)N2CCC3(CCCN(C)C3=O)C2)c1-c1ccccc1 (stereo not given) | -6.05%
O=C(c1cc(=O)[nH]c(=O)[nH]1)N1CCCCC1c1nc2cc(F)ccc2[nH]1 (stereo not given) | -9.64%
CN1CCCC(Cc2cncc(Br)c2)CC1 (stereo not given) | -5.95%
COC(=O)c1cccn1C1CCN(Cc2cccc(C(N)=O)c2)CC1 | -4.7%
CC(C)c1nc(C2CCCN(C(=O)c3ccc4c(c3)OCO4)C2)no1 (stereo not given) | -14.1%

SMILES | cytotoxicity at 10 µM
Cc1cnn(CC2CN(Cc3nc4cccnc4[nH]3)CCO2)c1 (stereo not given) | -1.04%
Cc1cc(NC(=O)CN2CCn3c(C)nnc3C2)no1 | -3.82%
Cc1cccc(CS(=O)(=O)CC(=O)NCCCOC(C)C)c1 | -5.15%
Cn1ccnc1CN1CCN(CCOc2ccccc2C#N)CC1 | -14.9%
COc1cccc(CN2CCN(C(=O)CN3CCOCC3)CC2)n1 | -5.7%
COc1cccc(C(=O)NS(=O)(=O)c2cccc(C#N)c2)c1OC | -8.06%
Cc1noc(C2CCN(C(=O)CCNS(C)(=O)=O)CC2)n1 | -21%
Cc1cnc(CN(C)C2CCN(CCn3cc(C#N)cn3)C2)o1 (stereo not given) | -5.45%
Cc1nn(C)c(C)c1C1CCCN1CC(=O)Nc1ccncc1 (stereo not given) | -5.53%
Cc1ccn(-c2cccc(C(=O)N3CCCC(n4ccnc4C)C3)c2)n1 (stereo not given) | -14.2%
COc1ccc(CC(=O)N2CCC[C@@H](N)[C@@H]2c2ccccc2F)cc1 | 2.49%
COc1ccc(CN2CCn3c(CO)nnc3C2)cc1CN1CCCC1 | -24.5%
c1cnc(N2CCCC3(CCN(c4ncccn4)C3)C2)nc1 (stereo not given) | -151%
CN1Cc2c(C(=O)Nc3cccnc3)ncn2-c2ccccc2S1(=O)=O | -4%
CNC(=O)c1cc2c(nc1N(C)C)CCN(S(=O)(=O)N(C)C)CC2 | -138%
COCCC(=O)N1CCC2(CCN(Cc3cccc(F)c3)CC2)CC1 | -75%
O=C(c1ccccn1)N1C[C@H]2CCC[C@@]2(COCC2CCOCC2)C1 | -76.3%
Cn1ccnc1CN1CCC2(CC(=O)N(c3ccccn3)C2)C1 (stereo not given) | -74.6%
Cc1ccc(N2CCO[C@H]3CN(Cc4ccc(F)cc4)C[C@H]32)nn1 | -88.6%
CC(C)N(C)Cc1cncc2c1CCN(CC1CC1)C2 | -102%
O=C1OCCN1CC(=O)N1C[C@@H]2CC[C@H]1CN(C(=O)c1ccccn1)C2 | 13.5%
O=C(Cc1cccs1)N1C[C@H]2CC[C@@H](C1)N(Cc1ccccn1)C2=O | 1.07%
